According to ChEMBL document CHEMBL1144557, “The novel C-5 aryl, alkenyl, and alkynyl substituted uracil derivatives of L-ascorbic acid: synthesis, cytostatic, and antiviral activity evaluations” (Bioorg Med Chem, 2007):
Converted amounts (≈) assume the structure as drawn.

What was measured:
L1210 = experiment: Antiproliferative activity against mouse L1210 cells; type: functional, cell-based
Procedure, shortened: (§1)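 Suspension cells seeded at 50 × 10³ cells/well with a range of test compound concentrations. Cell number counted with a Coulter counter after 2 days (L1210) or 3 days (Molt4/C8, CEM). IC50 is the concentration that cuts cell growth by 50% versus untreated controls, read from plots of cell number (% of control) against concentration.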

[1] = Antiproliferative activity against human Molt4/C8 cells; type: functional, cell-based; details: MOLT-4; procedure, shortened: as §1
WI-38 = experiment: Antiproliferative activity against human WI38 cells after 72 hrs by MTT assay; type: functional, cell-based; details: WI-38, 72 h
Procedure, shortened: (§2)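 Monolayers grown in DMEM with 10% FBS, 2 mM L-glutamine and penicillin/streptomycin at 37 °C, 5% CO2. Seeded at 1 × 10⁴–3 × 10⁴ cells/mL on day 0. Compounds from 0.04 M DMSO stocks added at five 10-fold dilutions (10⁻⁸–10⁻⁴ M final), with matched DMSO controls, for 72 h. MTT added for 4 h, formazan dissolved in DMSO, absorbance read at 570 nm. Percentage growth calculated against time-zero and untreated OD. IC50 is 50% inhibition of proliferation.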

HeLa = experiment: Antiproliferative activity against human HeLa cells after 72 hrs by MTT assay; type: functional, cell-based; procedure, shortened: as §2
SW-620 = experiment: Antiproliferative activity against human SW620 cells after 72 hrs by MTT assay; type: functional, cell-based; details: SW-620, 72 h; procedure, shortened: as §2
[2] = system: Vesicular stomatitis virus; experiment: Antiviral activity against in Vesicular stomatitis virus- induced cytopathogenicity in HeLa cells; type: functional
CCRF-CEM = experiment: Antiproliferative activity against human CEM cells; type: functional, cell-based; procedure, shortened: as §1
MIA PaCa-2 = experiment: Antiproliferative activity against human MiaPaCa2 cells after 72 hrs by MTT assay; type: functional, cell-based; details: Homo sapiens, MIA PaCa-2, 72 h; read-out: IC50; procedure, shortened: as §2
MCF7 = experiment: Antiproliferative activity against human MCF7 cells after 72 hrs by MTT assay; type: functional, cell-based; details: MCF7, 72 h; procedure, shortened: as §2
Coxsackievirus B4 = experiment: Antiviral activity against Coxsackie virus B4-induced cytopathogenicity in Vero cells; type: functional; details: Enterovirus B
Human alphaherpesvirus 1 [3] = experiment: Antiviral activity against HSV1 TK- KOS ACV-induced cytopathogenicity in E6SM cells; type: functional; details: Human alphaherpesvirus 1, KOS
Sindbis virus = experiment: Antiviral activity against Sindbis virus-induced cytopathogenicity in Vero cells; type: functional
[4] = Cytotoxicity against E6SM cells; type: cell-based; details: human
Procedure, shortened: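 Cells seeded at 5 × 10³ cells/well and exposed to medium containing a range of test compound concentrations. After 3 days at 37 °C, cell morphology examined microscopically. Reported as minimum cytotoxic concentration (MCC), the concentration causing a microscopically detectable alteration of normal cell morphology.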

Human alphaherpesvirus 2 = experiment: Antiviral activity against HSV2 G-induced cytopathogenicity in E6SM cells; type: functional; details: Human alphaherpesvirus 2, G
Human alphaherpesvirus 1 [5] = experiment: Antiviral activity against HSV1 KOS-induced cytopathogenicity in E6SM cells; type: functional; details: Human alphaherpesvirus 1, KOS
HEp-2 = experiment: Antiproliferative activity against human Hep2 cells after 72 hrs by MTT assay; type: functional, cell-based; details: HEp-2, 72 h; procedure, shortened: as §2
Punta Toro virus = experiment: Antiviral activity against Punta Toro virus-induced cytopathogenicity in Vero cells; type: functional
[6] = system: Vesicular stomatitis virus; experiment: Antiviral activity against in Vesicular stomatitis virus-induced cytopathogenicity in E6SM cells; type: functional

## C=CCc1cn(C/C=C2\OC(=O)C(OCc3ccccc3)=C2OCc2ccccc2)c(=O)[nH]c1=O
L1210
  IC50: 20 µM
[1]
  IC50: 20 µM
WI-38
  IC50: 10.4 µM
HeLa
  IC50: 2900 nM
SW-620
  IC50: 2700 nM
[2]
  MIC: 24 µM (≈ 11.3 µg/mL)
CCRF-CEM
  IC50: 20 µM
MIA PaCa-2
  IC50: 5 µM
MCF7
  IC50: 4.7 µM
Coxsackievirus B4
  MIC: 24 µM (≈ 11.3 µg/mL)
Human alphaherpesvirus 1 [3]
  MIC: > 8 µM
Sindbis virus
  MIC: 24 µM (≈ 11.3 µg/mL)
[4]; read-out: MCC
  MCC: 40 µM
Human alphaherpesvirus 2
  MIC: > 8 µM
Human alphaherpesvirus 1 [5]
  MIC: > 8 µM
HEp-2
  IC50: 4.7 µM
Punta Toro virus
  MIC: > 40 µM
[6]
  MIC: > 8 µM

## O=C1O/C(=C\Cn2cc(-c3ccco3)c(=O)[nH]c2=O)C(OCc2ccccc2)=C1OCc1ccccc1
L1210
  IC50: 6.8 µM
[1]
  IC50: 6.6 µM
WI-38
  IC50: 1.8 µM
HeLa
  IC50: 2000 nM
SW-620
  IC50: 2400 nM
[2]
  MIC: > 6.4 µM
CCRF-CEM
  IC50: 7 µM
MIA PaCa-2
  IC50: 1.6 µM
MCF7
  IC50: 2 µM
Coxsackievirus B4
  MIC: > 6.4 µM
Human alphaherpesvirus 1 [3]
  MIC: > 6.4 µM
Sindbis virus
  MIC: > 6.4 µM
[4]; read-out: MCC
  MCC: 32 µM
Human alphaherpesvirus 2
  MIC: > 6.4 µM
Human alphaherpesvirus 1 [5]
  MIC: > 6.4 µM
HEp-2
  IC50: 2.2 µM
Punta Toro virus
  MIC: > 6.4 µM
[6]
  MIC: > 6.4 µM

## O=C1O/C(=C\Cn2cc(-c3ccc(Br)o3)c(=O)[nH]c2=O)C(OCc2ccccc2)=C1OCc1ccccc1
L1210
  IC50: 115 µM
[1]
  IC50: 125 µM
WI-38
  IC50: 16 µM
HeLa
  IC50: 24000 nM
SW-620
  IC50: 49000 nM
[2]
  MIC: 70 µM (≈ 40.4 µg/mL)
CCRF-CEM
  IC50: 134 µM
MIA PaCa-2
  IC50: 27 µM
MCF7
  IC50: 29 µM
Coxsackievirus B4
  MIC: > 70 µM
Human alphaherpesvirus 1 [3]
  MIC: > 70 µM
Sindbis virus
  MIC: > 70 µM
[4]; read-out: MCC
  MCC: 347 µM
Human alphaherpesvirus 2
  MIC: > 70 µM
Human alphaherpesvirus 1 [5]
  MIC: > 70 µM
HEp-2
  IC50: 28 µM
Punta Toro virus
  MIC: > 70 µM
[6]
  MIC: 70 µM (≈ 40.4 µg/mL)

## C=C=Cc1cn(C/C=C2\OC(=O)C(OCc3ccccc3)=C2OCc2ccccc2)c(=O)[nH]c1=O
L1210
  IC50: > 250 µM
[1]
  IC50: > 250 µM
WI-38
  IC50: > 100 µM
HeLa
  IC50: > 100000 nM
SW-620
  IC50: > 100000 nM
[2]
  MIC: > 40 µM
CCRF-CEM
  IC50: > 250 µM
MIA PaCa-2
  IC50: > 100 µM
MCF7
  IC50: 77 µM
Coxsackievirus B4
  MIC: > 200 µM
Human alphaherpesvirus 1 [3]
  MIC: > 8 µM
Sindbis virus
  MIC: > 200 µM
[4]; read-out: MCC
  MCC: 40 µM
Human alphaherpesvirus 2
  MIC: > 8 µM
Human alphaherpesvirus 1 [5]
  MIC: > 8 µM
HEp-2
  IC50: > 100 µM
Punta Toro virus
  MIC: > 200 µM
[6]
  MIC: 8 µM (≈ 3.76 µg/mL)

## Nc1ncnc2c1ncn2C[C@H](O)CO [(S)-DHPA]
[2]
  MIC: > 500 µM
Coxsackievirus B4
  MIC: > 500 µM
Sindbis virus
  MIC: > 500 µM
Punta Toro virus
  MIC: 300 µM (≈ 62.8 µg/mL)

## Nc1nc2c(ncn2COCCO)c(=O)[nH]1 [ACYCLOVIR]
Human alphaherpesvirus 1 [3]
  MIC: 60 µM (≈ 13.5 µg/mL)
[4]; read-out: MIC
  MCC: > 500 µM
Human alphaherpesvirus 2
  MIC: 0.8 µM (≈ 0.18 µg/mL)
Human alphaherpesvirus 1 [5]
  MIC: 0.48 µM (≈ 0.108 µg/mL)
[6]
  MIC: > 500 µM

## O=c1[nH]c(=O)n([C@H]2C[C@H](O)[C@@H](CO)O2)cc1/C=C/Br [BRIVUDINE]
[2]
  MIC: > 500 µM
Coxsackievirus B4
  MIC: > 500 µM
Human alphaherpesvirus 1 [3]
  MIC: 300 µM (≈ 99.9 µg/mL)
Sindbis virus
  MIC: > 500 µM
[4]; read-out: MIC
  MCC: > 500 µM
Human alphaherpesvirus 2
  MIC: 300 µM (≈ 99.9 µg/mL)
Human alphaherpesvirus 1 [5]
  MIC: 0.48 µM (≈ 0.16 µg/mL)
Punta Toro virus
  MIC: > 500 µM
[6]
  MIC: > 500 µM

## Nc1nc2c(ncn2COC(CO)CO)c(=O)[nH]1 [GANCICLOVIR]
Human alphaherpesvirus 1 [3]
  MIC: 0.8 µM (≈ 0.204 µg/mL)
[4]; read-out: MIC
  MCC: > 100 µM
Human alphaherpesvirus 2
  MIC: 0.096 µM (≈ 0.0245 µg/mL)
Human alphaherpesvirus 1 [5]
  MIC: 0.096 µM (≈ 0.0245 µg/mL)
[6]
  MIC: > 100 µM

## NC(=O)c1ncn([C@@H]2O[C@H](CO)[C@@H](O)[C@H]2O)n1 [RIBAVIRIN]
[2]
  MIC: 100 µM (≈ 24.4 µg/mL)
Coxsackievirus B4
  MIC: > 500 µM
Human alphaherpesvirus 1 [3]
  MIC: 500 µM (≈ 122 µg/mL)
Sindbis virus
  MIC: 100 µM (≈ 24.4 µg/mL)
[4]; read-out: MIC
  MCC: > 500 µM
Human alphaherpesvirus 2
  MIC: 300 µM (≈ 73.3 µg/mL)
Human alphaherpesvirus 1 [5]
  MIC: 500 µM (≈ 122 µg/mL)
Punta Toro virus
  MIC: 300 µM (≈ 73.3 µg/mL)
[6]
  MIC: > 500 µM
